The source made the active and inactive calls. The calls are words filed in the database; no cut-off is given here.
Assays:
[1] = Inhibition of TPA-induced EBV-early antigen activation in human Raji cells assessed as EA activation after 48 hrs; assay type: cell-based, human gammaherpesvirus 4
Procedure, shortened: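 Raji cells (EBV genome-carrying, virus non-producer Burkitt's lymphoma line; RPMI-1640 with 10% FBS) were seeded at 1×10⁶/mL and held 48 h at 37 °C with n-butyric acid (4 mmol), TPA (32 pmol) and test agent at 1000, 500, 100 or 10 mol ratio/32 pmol TPA. EA-positive cells were scored by indirect immunofluorescence with NPC patient serum, counting ≥500 cells, in triplicate. Results are expressed relative to the butyrate+TPA control (100%), and IC50 is given as mol ratio/32 pmol TPA.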

[2] = Cytotoxicity against human Raji cells assessed as cell viability at 1000 molar ratio by trypan blue staining method; assay type: cell-based; details: read-out: Activity
Procedure, shortened: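 Viability was measured by trypan blue staining of Raji cells after the 48 h, 37 °C EBV-EA induction run (n-butyric acid 4 mmol plus TPA 32 pmol), with compound at 1000 mol ratio/32 pmol TPA.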

[3] = system: Mus musculus; assay: Inhibition of DMBA-induced/TPA-promoted carcinogenesis in ICR mouse assessed as reduction of mouse bearing papillomas at 85 nmol administered 1 hr before TPA treatment measured after 10 to 15 weeks; assay type: functional
Procedure, shortened: (§1)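 In the two-stage mouse skin carcinogenesis model, DMBA was the initiator and TPA the promoter, and test agent was given at 85 nmol alongside DMBA/TPA. Papilloma-bearing mice (%), papillomas per mouse, and tumor length and width were followed through week 20 against a DMBA/TPA-only group.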

[4] = system: Mus musculus; assay: Inhibition of DMBA-induced/TPA-promoted carcinogenesis in ICR mouse assessed as reduction of mouse bearing papillomas at 85 nmol administered 1 hr before TPA treatment measured after 20 weeks; assay type: functional; procedure, shortened: as §1
[5] = system: Mus musculus; assay: Inhibition of DMBA-induced/TPA-promoted carcinogenesis in ICR mouse assessed as reduction of mouse bearing papillomas number at 85 nmol administered 1 hr before TPA treatment measured after 20 weeks; assay type: functional; procedure, shortened: as §1
[6] = system: Mus musculus; assay: Inhibition of DMBA-induced/TPA-promoted carcinogenesis in ICR mouse assessed as reduction of mouse bearing papillomas length at 85 nmol administered 1 hr before TPA treatment measured after 20 weeks; assay type: functional; procedure, shortened: as §1
[7] = system: Mus musculus; assay: Inhibition of DMBA-induced/TPA-promoted carcinogenesis in ICR mouse assessed as reduction of mouse bearing papillomas width at 85 nmol administered 1 hr before TPA treatment measured after 20 weeks; assay type: functional; procedure, shortened: as §1
[8] = organism: Mus musculus; assay: Toxicity in ICR mouse assessed as change in body weight; assay type: organism-based; details: in vivo
[9] = organism: Mus musculus; assay: Toxicity in ICR mouse assessed as lesional damage; assay type: organism-based; details: in vivo
[10] = organism: Mus musculus; assay: Toxicity in ICR mouse assessed as inflammation; assay type: organism-based; details: in vivo

Compound | IC50 [1] [molar ratio] | viability at 1000 molar ratio [2] [%] | also measured
CO[C@H]1CC[C@@]2(C)[C@@H](CC[C@@]3(C)CC4=CC[C@H]5C(C)(C)[C@H](OC(=O)Nc6ccccc6)CC[C@]5(C)[C@H]4CC[C@@H]32)C1(C)C | 459 | 60 | 
CC1(C)CC[C@]2(C(=O)O)CC[C@]3(C)C(=CC[C@@H]4[C@@]5(C)CC[C@H](O)C(C)(C)[C@@H]5CC[C@]43C)[C@@H]2C1 [OLEANOLIC_ACID] | 449 |  | 
CO[C@H]1CC[C@@]2(C)[C@@H](CC[C@@]3(C)CC4=CC[C@H]5C(C)(C)[C@H](OC(=O)NS(=O)(=O)c6ccc(C)cc6)CC[C@]5(C)[C@H]4CC[C@@H]32)C1(C)C | 461 | 60 | 
CO[C@H]1CC[C@@]2(C)[C@@H](CC[C@@]3(C)CC4=CC[C@H]5C(C)(C)[C@H](OC(N)=O)CC[C@]5(C)[C@H]4CC[C@@H]32)C1(C)C | 470 | 60 | 
CO[C@H]1CC[C@@]2(C)[C@@H](CC[C@@]3(C)CC4=CC[C@H]5C(C)(C)[C@H](OC(=O)CCC(=O)Oc6coc(CO)cc6=O)CC[C@]5(C)[C@H]4CC[C@@H]32)C1(C)C | 371 | 70 | 
CO[C@H]1CC[C@@]2(C)[C@@H](CC[C@@]3(C)CC4=CC[C@H]5C(C)(C)[C@H](OC(=O)CCl)CC[C@]5(C)[C@H]4CC[C@@H]32)C1(C)C | 473 | 60 | 
CO[C@H]1CC[C@@]2(C)[C@@H](CC[C@@]3(C)CC4=CC[C@H]5C(C)(C)[C@H](OC(=O)CCC(=O)Oc6ccc(-c7oc8cc(O)cc(O)c8c(=O)c7O)cc6O)CC[C@]5(C)[C@H]4CC[C@@H]32)C1(C)C | 330 | 60 | inhibition (INH) [3]: 20%; inhibition (INH) [4]: 86.6%; papillomas per mouse [5]: 4.7 papillomas/mouse; Activity [6]: 26 mm; Activity [7]: 24 mm; Activity [8]: Non-toxic; Activity [9]: Non-toxic; Activity [10]: Non-toxic
CO[C@@H]1CC[C@@]2(C)[C@@H](CC[C@@]3(C)CC4=CC[C@H]5C(C)(C)[C@H](OC(=O)CCC(=O)Oc6ccc(-c7oc8cc(O)cc(O)c8c(=O)c7O)cc6O)CC[C@]5(C)[C@H]4CC[C@@H]32)C1(C)C | 350 | 60 | inhibition (INH) [3]: 26.6%; inhibition (INH) [4]: 73.3%; inhibition [5]: Active; Activity [6]: 28 mm; Activity [7]: 25 mm; Activity [8]: Non-toxic; Activity [9]: Non-toxic; Activity [10]: Non-toxic
CO[C@@H]1CC[C@@]2(C)[C@@H](CC[C@@]3(C)CC4=CC[C@H]5C(C)(C)[C@H](OC(=O)CCC(=O)Oc6coc(CO)cc6=O)CC[C@]5(C)[C@H]4CC[C@@H]32)C1(C)C | 370 | 70 | 
CO[C@H]1CC[C@@]2(C)[C@@H](CC[C@@]3(C)CC4=CC[C@H]5C(C)(C)[C@H](OC(=S)Nc6ccccc6)CC[C@]5(C)[C@H]4CC[C@@H]32)C1(C)C | 460 | 60 | 
CO[C@H]1CC[C@@]2(C)[C@@H](CC[C@@]3(C)CC4=CC[C@H]5C(C)(C)[C@H](OC(=O)Nc6ccccc6Cl)CC[C@]5(C)[C@H]4CC[C@@H]32)C1(C)C | 468 | 50 | 

More lines, main results first:

IC50 [1] [molar ratio] | Compound | viability at 1000 molar ratio [2] [%] | also measured
393 | COc1cc(/C=C/C(O)/C=C(O)/C=C/c2ccc(OC(=O)CCC(=O)O[C@@H]3CC[C@]4(C)[C@H]5CC[C@H]6[C@@](C)(CC[C@H]7C(C)(C)[C@H](OC)CC[C@@]76C)CC5=CC[C@H]4C3(C)C)c(OC)c2)ccc1O (stereo partly drawn) | 60 | 
354 | COc1cc(/C=C/C(O)/C=C(O)/C=C/c2ccc(OC(=O)CC(=O)O[C@@H]3CC[C@]4(C)[C@H]5CC[C@H]6[C@@](C)(CC[C@H]7C(C)(C)[C@H](OC)CC[C@@]76C)CC5=CC[C@H]4C3(C)C)c(OC)c2)ccc1O (stereo partly drawn) | 60 | 
338 | COc1cc(/C=C/C(=O)CC(O)/C=C/c2ccc(OC(=O)CC(=O)O[C@@H]3CC[C@]4(C)[C@H]5CC[C@H]6[C@@](C)(CC[C@H]7C(C)(C)[C@@H](OC)CC[C@@]76C)CC5=CC[C@H]4C3(C)C)c(OC)c2)ccc1OC(=O)CC(=O)O[C@@H]1CC[C@]2(C)[C@H]3CC[C@H]4[C@@](C)(CC[C@H]5C(C)(C)[C@@H](OC)CC[C@@]54C)CC3=CC[C@H]2C1(C)C (stereo partly drawn) | 60 | 
395 | COc1cc(/C=C/C(O)=C/C(O)/C=C/c2ccc(OC(=O)CCC(=O)O[C@@H]3CC[C@]4(C)[C@H]5CC[C@H]6[C@@](C)(CC[C@H]7C(C)(C)[C@@H](OC)CC[C@@]76C)CC5=CC[C@H]4C3(C)C)c(OC)c2)ccc1OC(=O)CCC(=O)O[C@@H]1CC[C@]2(C)[C@H]3CC[C@H]4[C@@](C)(CC[C@H]5C(C)(C)[C@@H](OC)CC[C@@]54C)CC3=CC[C@H]2C1(C)C (stereo partly drawn) | 60 | 
462 | COc1cc(/C=C/C(O)=C/C(O)/C=C/c2ccc(OC(=O)CCC(=O)O[C@@H]3CC[C@]4(C)[C@H]5CC[C@H]6[C@@](C)(CC[C@H]7C(C)(C)[C@H](OC)CC[C@@]76C)CC5=CC[C@H]4C3(C)C)c(OC)c2)ccc1OC(=O)CCC(=O)O[C@@H]1CC[C@]2(C)[C@H]3CC[C@H]4[C@@](C)(CC[C@H]5C(C)(C)[C@H](OC)CC[C@@]54C)CC3=CC[C@H]2C1(C)C (stereo partly drawn) | 60 | 
358 | COc1cc(/C=C/C(O)/C=C(O)/C=C/c2ccc(OC(=O)CC(=O)O[C@@H]3CC[C@]4(C)[C@H]5CC[C@H]6[C@@](C)(CC[C@H]7C(C)(C)[C@@H](OC)CC[C@@]76C)CC5=CC[C@H]4C3(C)C)c(OC)c2)ccc1O (stereo partly drawn) | 60 | 
460 | COc1cc(/C=C/C(O)/C=C(O)/C=C/c2ccc(OC(=O)CCC(=O)O[C@@H]3CC[C@]4(C)[C@H]5CC[C@H]6[C@@](C)(CC[C@H]7C(C)(C)[C@@H](OC)CC[C@@]76C)CC5=CC[C@H]4C3(C)C)c(OC)c2)ccc1O (stereo partly drawn) | 60 | 
335 | COc1cc(/C=C/C(O)=C/C(O)/C=C/c2ccc(OC(=O)CC(=O)O[C@@H]3CC[C@]4(C)[C@H]5CC[C@H]6[C@@](C)(CC[C@H]7C(C)(C)[C@H](OC)CC[C@@]76C)CC5=CC[C@H]4C3(C)C)c(OC)c2)ccc1OC(=O)CC(=O)O[C@@H]1CC[C@]2(C)[C@H]3CC[C@H]4[C@@](C)(CC[C@H]5C(C)(C)[C@H](OC)CC[C@@]54C)CC3=CC[C@H]2C1(C)C (stereo partly drawn) | 60 | 

— ChEMBL document CHEMBL1165853, “Hybrids of 3alpha-methoxyserrat-14-en-21beta-ol (PJ-1) and 3beta-methoxyserrat-14-en-21beta-ol (PJ-2) and various anti-oxidants as cancer chemopreventive agents” (Eur J Med Chem, 2010)
